Published values from different studies.
Protocols differ between the studies behind these lines.
PPARA: Peroxisome proliferator-activated receptor alpha (PPARA, Homo sapiens, UniProt Q07869)
CASP9: Caspase-9 (CASP9, Homo sapiens, UniProt P55211)

Compound | target | assay | test system | conditions | measurement | result
O=S(=O)(O)C(F)(F)C(F)(F)OC(F)(C(F)(F)F)C(F)(F)OC(F)C(F)(F)F (stereo not shown) | PPARA | reporter gene, agonist, luciferase |  |  | Emax | 28%
O=C(Nc1cccnn1)N1CCN([C@@H]2CCOc3cc(C(F)(F)F)ccc32)CC1 | Corticotropin-releasing factor receptor 1 (CRHR1, Homo sapiens, UniProt P34998) | ligand displacement |  | 20 µM | inhibition | -62%
Cc1ncc(C)n2nc(/C=C/c3nc(N4CCCC4)cc(N4CCOCC4)n3)nc12 | CASP9 | enzyme activity, inhibitor |  | 10 µM | inhibition | 11%
Clc1cccc(-c2c[nH]c3nccc(N4CCOCC4)c23)c1 | Serine/threonine-protein kinase 4 (STK4, Homo sapiens, UniProt Q13043) | thermal stability, DSF |  |  | ΔTm | > 7.4 °C
C#Cc1n[nH]c2c(-c3cn([C@@H](C)c4ccccc4)c(=O)[nH]c3=O)cc(F)cc12 | Inactive tyrosine-protein kinase PEAK1 (PEAK1, Homo sapiens, UniProt Q9H792) | enzyme activity, inhibitor |  | 0.1 µM | inhibition | 6.5%
COc1ncccc1-c1cnn2ccc(N3CCN(C(=O)OC(C)C)CC3)nc12 | Mitogen-activated protein kinase kinase kinase 1 (MAP3K1, Homo sapiens, UniProt Q13233) | binding, competition with immobilised ligand |  | 1 µM | remaining binding | 49%
Nc1ncc(-c2nc(N3CCOCC3)nc(N3CCOCC3)n2)c(C(F)F)n1 | Hepatocyte growth factor receptor (MET, Homo sapiens, UniProt P08581, M1250T) | cell-free assay, competition with immobilised ligand |  | 10 µM | remaining binding | 100%
O=C(O)C(F)(OC(F)(F)C(F)(F)C(F)(F)F)C(F)(F)F (stereo not shown) | PPARA | reporter gene, agonist, luciferase |  |  | Emax | 134%
C#Cc1n[nH]c2c(-c3cn([C@@H](C)c4ccccn4)c(=O)[nH]c3=O)cc(F)cc12 | TRAF2 and NCK-interacting protein kinase (TNIK, Homo sapiens, UniProt Q9UKE5) | enzyme activity, inhibitor |  | 0.1 µM | inhibition | -0.3%
CCOC(=O)c1ccc(OC(=O)CCCCCNC(=N)N)cc1 | Ubiquitin carboxyl-terminal hydrolase 7 (USP7, Homo sapiens, UniProt Q93009) | enzyme activity, inhibitor |  | 10 µM | inhibition | 0%
CN1CCN(c2ccc(Nc3nccc(-c4ccccc4)n3)cc2C(F)(F)F)CC1 | Calcium-dependent protein kinase 1 (CDPK1, Plasmodium falciparum, UniProt P62344) | binding |  | 10 µM | remaining binding | 13%
Cc1nn(C)cc1-c1nc2c(N3CCN(Cc4ccc(Cl)cc4)CC3)c(Cl)cnc2[nH]1 | Cyclin-dependent kinase-like 1 (CDKL1, Homo sapiens, UniProt Q00532) | binding, competition with immobilised ligand |  | 1 µM | remaining binding | 100%
COc1ccc(S(=O)(=O)N(CC(=O)NO)CC(C)C)cc1 | Interstitial collagenase (MMP1, Homo sapiens, UniProt P03956) | enzyme activity, inhibitor |  | 0.1 µM | inhibition | 2%
O=C(O)C(F)(F)C(F)(F)C(F)(F)C(F)(F)C(F)(F)C(F)(F)F | PPARA | reporter gene, agonist, luciferase | COS-7 |  | Emax | 113%
CN(C)C(=O)COC(=O)Cc1ccc(OC(=O)c2ccc(NC(=N)N)cc2)cc1 | CASP9 | enzyme activity, inhibitor |  | 10 µM | inhibition | 0%
COc1cc(Nc2ncc(F)c(Nc3ccc4c(n3)NC(=O)C(C)(C)O4)n2)cc(OC)c1OC | Serine/threonine-protein kinase OSR1 (OXSR1, Homo sapiens, UniProt O95747) | binding, competition with immobilised ligand |  | 10 µM | inhibition | 71%
